Drawing on ChEMBL document CHEMBL1949558, “Hypoxylonols C-F, benzo[j]fluoranthenes from Hypoxylon truncatum” (J Nat Prod, 2012), this text covers IC50 for six compounds.

In one experiment the test system is HUVEC. Nature of the experiment: Antiangiogenic activity in HUVEC assessed as inhibition of cell proliferation after 72 hrs by MTT assay. Conditions: Homo sapiens. It counts as functional, cell-based. In a few lines:
(§1)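 Cells were purchased and seeded at 3000/well on collagen-coated plates for 3 h at 37 °C, 5% CO2: HUVECs in EGM-2, HUAECs in EGM-2MV. The medium was then swapped to 1% FBS-EBM-2 for 21 h. VEGF (1 nM) and samples were added for 72 h. Proliferation was read with WST-8 at 450 nm, and inhibition was expressed as IC50.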
(In general: Tetrazolium dyes change colour on reduction, which living cells bring about.)

The nature of experiment [1]: Antiangiogenic activity in HUAEC assessed as inhibition of cell proliferation after 72 hrs by MTT assay. To be noted: Homo sapiens. It counts as functional. In a few lines: as §1

pIC50: −log10 of the molar value.

In general, pIC50 refers to the IC50 on a negative log10 scale, so that one unit is a factor of ten.

With `CCO[C@H]1C[C@H](O)C2=C3c4cccc(O)c4C(=O)C[C@@H]3c3ccc(O)c1c32` [HYPOXYLONOL A], the results for the pIC50 (in the experiment on HUVEC; in experiment [1]) were 4.82 and 4.80, respectively.

Take `CO[C@H]1C[C@H](O)C2=C3c4cccc(O)c4C(=O)C[C@@H]3c3ccc(O)c1c32` [HYPOXYLONOL B]: the pIC50 (in the experiment with HUVEC; in experiment [1]) was 4.62 in each case.

Regarding `O=C1C[C@H]2C(=C3c4c2ccc(O)c4[C@@H](O)C[C@@H]3O)c2cccc(O)c21` [HYPOXYLONOL C], the values for the pIC50 (in the experiment on HUVEC; in experiment [1]) were 4.68 and 4.80, respectively.

Turning to `CCO[C@@H]1C[C@H](O)C2=C3c4cccc(O)c4C(=O)C[C@@H]3c3ccc(O)c1c32` [HYPOXYLONOL D], the figures for the pIC50 (in the experiment with HUVEC; in experiment [1]) were 5.16 and 5.21, respectively.

With `CO[C@@H]1C[C@H](O)C2=C3c4cccc(O)c4C(=O)C[C@@H]3c3ccc(O)c1c32` [HYPOXYLONOL E], the pIC50 in the experiment on HUVEC is 5.13; in experiment [1], 5.39.

For `O=C1C[C@H]2C(=C3c4c2ccc(O)c4[C@H](O)C[C@@H]3O)c2cccc(O)c21` [HYPOXYLONOL F], the pIC50 in the experiment with HUVEC is 4.77; in experiment [1] it was 4.85.
